The source made the active and inactive calls. The calls are words filed in the database; no cut-off is given here.
How the values were obtained:
[1] = target: T1, AKT/p21CIP1 (Homo sapiens) (UniProt P38936+P31749); test: Inhibition of AKT/p21CIP1 in human DU145 cells assessed as decrease in ratio of phosphorylated retinoblastoma level to unphosphorylated retinoblastoma level at 0.1 uM after 72 hrs by Western blotting analysis; type: cell-based; settings: DU-145, 1 uM, in the assay text read “1 uM” for “0.1 uM”
In short: (§1)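 DU145 cells were treated 72 h and lysed in 2% SDS buffer. Equal protein was resolved by SDS-PAGE and probed for phospho-Rb Ser249/Thr252, total Rb (1:200 each) and α-tubulin. Bands were visualized on autoradiography film and read densitometrically relative to α-tubulin. The p-Rb/Rb ratio was compared with control. Results are mean SEM of three experiments, with Student's t test.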

DU-145 [2] = test: Increase in p21 protein expression in human DU145 cells at 0.1 uM after 72 hrs by Western blotting analysis; type: functional, cell-based; settings: 1 uM, in the assay text read “1 uM” for “0.1 uM”
In short: (§2)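 DU145 cells were treated 72 h, rinsed in PBS and lysed in 2% SDS buffer (50 mM Tris-HCl pH 6.8, protease inhibitors, 2 mM orthovanadate, 1 mM NaF, 1 mM pyrophosphate). Protein was quantified by BCA, and equal protein was run on 10% SDS-PAGE and blotted to nitrocellulose. Blots were blocked in 5% milk TBS-Tween 0.1%, detected by ECL and normalized to β-actin. Results are mean SEM of three experiments, with Student's t test versus control.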

DU-145 [3] = test: Decrease in total GSK3beta protein level in human DU145 cells at 0.1 uM after 72 hrs by Western blotting analysis; type: functional, cell-based; settings: 1 uM, in the assay text read “1 uM” for “0.1 uM”; in short: as §2
DU-145 [4] = test: Effect on total ERK1/2 protein level in human DU145 cells at 0.1 uM after 72 hrs by Western blotting analysis; type: functional, cell-based; in short: as §2
[5] = target: Glycogen synthase kinase-3 beta (Homo sapiens) (UniProt P49841); test: Inhibition of GSK3beta phosphorylation at Ser9 in human DU145 cells at 0.1 uM after 72 hrs by Western blotting analysis; type: cell-based; settings: DU-145; in short: as §2
DU-145 [6] = test: Effect on total AKT protein level in human DU145 cells at 0.1 uM after 72 hrs by Western blotting analysis; type: functional, cell-based; in short: as §2
[7] = target: T2, Mitogen-activated protein kinase; ERK1/ERK2 (Homo sapiens) (UniProt P27361+P28482); test: Inhibition of ERK1/2 phosphorylation at Thr202/Tyr204 in human DU145 cells at 0.1 uM after 72 hrs by Western blotting analysis relative to control; type: cell-based; settings: DU-145; in short: as §2
[8] = target: RAC-alpha serine/threonine-protein kinase (Homo sapiens) (UniProt P31749); test: Inhibition of AKT phosphorylation at Ser473 in human DU145 cells at 0.1 uM after 72 hrs by Western blotting analysis relative to control; type: cell-based; settings: DU-145; in short: as §2
[9] = target: T1, AKT/p21CIP1 (Homo sapiens); test: Inhibition of AKT/p21CIP1 in human DU145 cells assessed as decrease in ratio of phosphorylated retinoblastoma level to unphosphorylated retinoblastoma level at 1 uM after 72 hrs by Western blotting analysis; type: cell-based; settings: DU-145; in short: as §1
DU-145 [10] = test: Increase in p21 protein expression in human DU145 cells at 1 uM after 72 hrs by Western blotting analysis; type: functional, cell-based; in short: as §2
DU-145 [11] = test: Decrease in total GSK3beta protein level in human DU145 cells at 1 uM after 72 hrs by Western blotting analysis; type: functional, cell-based; in short: as §2
[12] = target: Glycogen synthase kinase-3 beta (Homo sapiens) (UniProt P49841); test: Inhibition of GSK3beta phosphorylation at Ser9 in human DU145 cells at 1 uM after 72 hrs by Western blotting analysis; type: cell-based; settings: DU-145; in short: as §2
DU-145 [13] = test: Effect on total AKT protein level in human DU145 cells at 1 uM after 72 hrs by Western blotting analysis; type: functional, cell-based; in short: as §2
DU-145 [14] = test: Effect on total ERK1/2 protein level in human DU145 cells at 1 uM after 72 hrs by Western blotting analysis; type: functional, cell-based; in short: as §2
[15] = target: T2, Mitogen-activated protein kinase; ERK1/ERK2 (Homo sapiens); test: Inhibition of ERK1/2 phosphorylation at Thr202/Tyr204 in human DU145 cells at 1 uM after 72 hrs by Western blotting analysis relative to control; type: cell-based; settings: DU-145; in short: as §2
[16] = target: RAC-alpha serine/threonine-protein kinase (Homo sapiens) (UniProt P31749); test: Inhibition of AKT phosphorylation at Ser473 in human DU145 cells at 1 uM after 72 hrs by Western blotting analysis relative to control; type: cell-based; settings: DU-145; in short: as §2
[17] = Cytotoxicity against human fibroblasts assessed as cell viability after 72 hrs by MTT assay relative to control; type: cell-based, Fibroblast; design: concentration or dose not given beside the values; settings: read-out: Activity
M14 = test: Cytotoxicity against human M14 cells assessed as cell viability after 72 hrs by MTT assay; type: functional, cell-based; settings: M14, 72 h
In short: (§3)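 Cells were grown at 37 °C in humidified 5% CO2/95% air. DU145 and A549 were kept in DMEM with 10% FCS, glutamine and nonessential amino acids. LNCaP, KB and M14 were kept in RPMI with 10% FCS, and Caco2 in MEM with 10% FCS. For the MTT assay, 1 × 10^4 cells were seeded per well and preincubated 24 h, then treated 72 h (DMSO ≤0.1%). MTT (0.5% in PBS) was added 4 h before the end, formazan was dissolved in DMSO, and OD was read at 550 nm. Triplicates were run.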

A549 = test: Cytotoxicity against human A549 cells assessed as cell viability after 72 hrs by MTT assay; type: functional, cell-based; settings: A549, 72 h; in short: as §3
KB = test: Cytotoxicity against human KB cells assessed as cell viability after 72 hrs by MTT assay; type: functional, cell-based; in short: as §3
LNCaP = test: Cytotoxicity against human LNCAP cells assessed as cell viability after 72 hrs by MTT assay; type: functional, cell-based; in short: as §3
DU-145 [18] = test: Cytotoxicity against human DU145 cells assessed as cell viability after 72 hrs by MTT assay; type: functional, cell-based; settings: DU-145, 72 h; in short: as §3
Caco-2 = test: Cytotoxicity against human Caco2 cells assessed as cell viability after 72 hrs by MTT assay; type: functional, cell-based; settings: Caco-2, 72 h; in short: as §3

T2 sequence (P27361 whole entry, looked up): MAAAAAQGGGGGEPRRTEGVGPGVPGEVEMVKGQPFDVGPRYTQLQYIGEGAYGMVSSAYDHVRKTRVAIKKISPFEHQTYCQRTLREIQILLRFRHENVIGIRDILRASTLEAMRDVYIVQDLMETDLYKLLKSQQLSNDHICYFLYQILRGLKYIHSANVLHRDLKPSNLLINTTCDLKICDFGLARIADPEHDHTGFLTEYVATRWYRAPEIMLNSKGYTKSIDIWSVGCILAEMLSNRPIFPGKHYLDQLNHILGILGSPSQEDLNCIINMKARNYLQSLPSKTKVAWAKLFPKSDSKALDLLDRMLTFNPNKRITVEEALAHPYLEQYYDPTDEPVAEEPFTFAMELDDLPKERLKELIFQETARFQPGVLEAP
T2 sequence (P28482 whole entry, looked up): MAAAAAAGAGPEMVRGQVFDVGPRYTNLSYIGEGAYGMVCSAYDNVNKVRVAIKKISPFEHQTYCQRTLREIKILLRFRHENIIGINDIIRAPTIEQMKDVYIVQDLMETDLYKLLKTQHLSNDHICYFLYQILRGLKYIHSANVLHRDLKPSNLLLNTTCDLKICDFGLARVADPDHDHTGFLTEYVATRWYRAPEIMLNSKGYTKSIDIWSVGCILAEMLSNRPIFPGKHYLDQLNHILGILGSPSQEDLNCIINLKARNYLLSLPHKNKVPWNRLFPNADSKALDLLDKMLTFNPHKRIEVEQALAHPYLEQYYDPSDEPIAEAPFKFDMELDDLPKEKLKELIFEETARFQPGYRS
Glycogen synthase kinase-3 beta (Homo sapiens), sequence (P49841 whole entry, looked up): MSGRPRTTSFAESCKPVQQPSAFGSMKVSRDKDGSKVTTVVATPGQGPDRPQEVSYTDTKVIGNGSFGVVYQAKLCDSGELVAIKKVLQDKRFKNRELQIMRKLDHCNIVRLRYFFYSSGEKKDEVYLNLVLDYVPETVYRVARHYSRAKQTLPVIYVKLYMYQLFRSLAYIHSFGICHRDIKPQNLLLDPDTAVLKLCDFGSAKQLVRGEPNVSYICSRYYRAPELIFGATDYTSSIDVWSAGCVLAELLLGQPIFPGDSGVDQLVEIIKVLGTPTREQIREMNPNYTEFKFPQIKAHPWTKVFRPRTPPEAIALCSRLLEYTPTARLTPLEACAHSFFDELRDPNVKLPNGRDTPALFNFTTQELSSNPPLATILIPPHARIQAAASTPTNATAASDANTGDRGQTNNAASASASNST
RAC-alpha serine/threonine-protein kinase (Homo sapiens), sequence (P31749 whole entry): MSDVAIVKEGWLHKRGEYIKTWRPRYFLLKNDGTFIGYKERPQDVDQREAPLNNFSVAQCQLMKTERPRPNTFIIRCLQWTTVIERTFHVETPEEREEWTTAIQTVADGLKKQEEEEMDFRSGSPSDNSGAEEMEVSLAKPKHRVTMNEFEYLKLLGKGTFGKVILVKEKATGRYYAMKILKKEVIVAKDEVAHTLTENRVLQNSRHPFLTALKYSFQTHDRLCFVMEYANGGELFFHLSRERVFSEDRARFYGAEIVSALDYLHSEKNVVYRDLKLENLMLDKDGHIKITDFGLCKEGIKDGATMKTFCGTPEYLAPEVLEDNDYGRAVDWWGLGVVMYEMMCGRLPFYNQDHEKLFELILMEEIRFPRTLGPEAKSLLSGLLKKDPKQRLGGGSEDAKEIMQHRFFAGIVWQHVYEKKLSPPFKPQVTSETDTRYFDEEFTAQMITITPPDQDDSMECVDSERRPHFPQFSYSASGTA

With `COc1ccc(/C(=C\c2cn(C(C)=O)c3ccc(OCc4ccccc4)cc23)C(=O)O)cc1` as the molecule, how does the inhibition [1] read?
Its inhibition is “Active”.

And the Activity (DU-145 [2])?
Its Activity is “Active”.

What about the Activity (DU-145 [3]) of the same molecule?
Its Activity is “Active”.

What about the Activity (DU-145 [4]) of the same molecule?
Its Activity is “inactive”.

And the inhibition [5]?
Its inhibition is “inactive”.

What about the Activity (DU-145 [6]) of the same molecule?
Its Activity is “inactive”.

What about the inhibition [7] of the same molecule?
The inhibition was “Active”.

What about the inhibition [8] of the same molecule?
The inhibition was “Active”.

And the inhibition [9]?
The inhibition was “Active”.

What about the Activity (DU-145 [10]) of the same molecule?
Its Activity is “Active”.

And the Activity (DU-145 [11])?
The Activity was “Active”.

What about the inhibition [12] of the same molecule?
The inhibition was “inactive”.

And the Activity (DU-145 [13])?
The Activity was “inactive”.

What about the Activity (DU-145 [14]) of the same molecule?
The Activity was “inactive”.

And the inhibition [15]?
The inhibition was 40%.

What about the inhibition [16] of the same molecule?
The inhibition was 20%.

What about the viability at 72 h [17] of the same molecule?
The viability at 72 h was 85%.

What about the IC50 (M14) of the same molecule?
Its IC50 is over 100 µM.

And the IC50 (A549)?
The IC50 was over 100 µM.

What about the IC50 (KB) of the same molecule?
The IC50 was over 100 µM.

What about the IC50 (LNCaP) of the same molecule?
Its IC50 is 85 µM.

And the IC50 (DU-145 [18])?
Its IC50 is 0.91 µM.

Which viability at 72 h [17] does the source give for `COc1ccc(OC)c(/C(=C\c2cn(C(C)=O)c3ccc(OCc4ccccc4)cc23)C(=O)O)c1` here?
Its viability at 72 h is 85%.

And the IC50 (M14)?
The IC50 was 87.1 µM.

And the IC50 (A549)?
The IC50 was 54.5 µM.

What about the IC50 (KB) of the same molecule?
Its IC50 is over 100 µM.

And the IC50 (LNCaP)?
Its IC50 is 44.1 µM.

What about the IC50 (DU-145 [18]) of the same molecule?
Its IC50 is 0.83 µM.

What does the source list for `COc1ccc(/C(=C\c2c[nH]c3ccc(OCc4ccccc4)cc23)C(N)=O)cc1`?
viability at 72 h [17]: 85%; IC50 (M14): > 100 µM; IC50 (Caco-2): > 100 µM; IC50 (KB): > 100 µM; IC50 (DU-145 [18]): 39.8 µM

With `COc1cc(OC)cc(/C(=C\c2cn(C(C)=O)c3ccc(OCc4ccccc4)cc23)C(=O)O)c1` as the molecule, how does the viability at 72 h [17] read?
The viability at 72 h was 85%.

And the IC50 (M14)?
The IC50 was 94 µM.

And the IC50 (A549)?
The IC50 was 26 µM.

What about the IC50 (KB) of the same molecule?
Its IC50 is 30.4 µM.

What about the IC50 (LNCaP) of the same molecule?
The IC50 was 26.1 µM.

And the IC50 (DU-145 [18])?
Its IC50 is 0.88 µM.

What does the source list for `CC(=O)n1cc(/C=C(/C(=O)O)c2ccc(OCc3ccccc3)cc2)c2cc(OCc3ccccc3)ccc21`?
viability at 72 h [17]: 85%; IC50 (M14): 58.2 µM; IC50 (A549): 44.1 µM; IC50 (KB): 43 µM; IC50 (LNCaP): 77.7 µM; IC50 (DU-145 [18]): 1.41 µM

What does the source list for `CC(=O)n1cc(/C=C(/C(=O)O)c2ccccc2)c2cc(OCc3ccccc3)ccc21`?
viability at 72 h [17]: 85%; IC50 (M14): > 100 µM; IC50 (A549): 57.5 µM; IC50 (KB): 55.5 µM; IC50 (LNCaP): > 100 µM; IC50 (DU-145 [18]): 26.7 µM

With `CC(=O)n1cc(/C=C(/C(=O)O)c2ccc(Cl)cc2)c2cc(OCc3ccccc3)ccc21` as the molecule, how does the viability at 72 h [17] read?
Its viability at 72 h is 85%.

And the IC50 (M14)?
Its IC50 is over 100 µM.

What about the IC50 (A549) of the same molecule?
Its IC50 is 52.3 µM.

And the IC50 (KB)?
Its IC50 is over 100 µM.

What about the IC50 (LNCaP) of the same molecule?
Its IC50 is over 100 µM.

What about the IC50 (DU-145 [18]) of the same molecule?
Its IC50 is 1.13 µM.

Which results are given for `COc1ccc(/C(=C\c2cn(C(C)=O)c3ccc(OCc4ccccc4)cc23)C(=O)O)cc1OC`?
viability at 72 h [17]: 85%; IC50 (M14): 65.5 µM; IC50 (A549): 54.8 µM; IC50 (KB): 96.7 µM; IC50 (LNCaP): > 100 µM; IC50 (DU-145 [18]): 1.05 µM

What does the source list for `COc1ccccc1/C(=C\c1cn(C(C)=O)c2ccc(OCc3ccccc3)cc12)C(=O)O`?
viability at 72 h [17]: 85%; IC50 (M14): > 100 µM; IC50 (A549): 57.2 µM; IC50 (KB): > 100 µM; IC50 (LNCaP): 48.5 µM; IC50 (DU-145 [18]): 1.01 µM

What does the source list for `COc1ccc(/C(=C\c2c[nH]c3ccccc23)C(=O)O)cc1`?
viability at 72 h [17]: 85%; IC50 (M14): > 100 µM; IC50 (Caco-2): > 100 µM; IC50 (KB): > 100 µM; IC50 (DU-145 [18]): > 100 µM

From ChEMBL document CHEMBL2417450, “Antitumor properties of substituted (αE)-α-(1H-indol-3-ylmethylene)benzeneacetic acids or amides” (Bioorg Med Chem, 2013)
